According to ChEMBL document CHEMBL1124440, “Resolved N,N-dialkylated 2-amino-8-hydroxytetralins: stereoselective interactions with 5-HT1A receptors in the brain” (J Med Chem, 1989):

Legend:
[1] = biological target: T1, Tryptophan 5-hydroxylase 1 (Rattus norvegicus) (UniProt P09810); experiment: Compound was tested for its effect on NSD 1015 induced accumulation of 5-HTP in rats corpus striatum at a dosage of 0.10 umol/kg; format: functional, tissue-based
T1 sequence (whole entry): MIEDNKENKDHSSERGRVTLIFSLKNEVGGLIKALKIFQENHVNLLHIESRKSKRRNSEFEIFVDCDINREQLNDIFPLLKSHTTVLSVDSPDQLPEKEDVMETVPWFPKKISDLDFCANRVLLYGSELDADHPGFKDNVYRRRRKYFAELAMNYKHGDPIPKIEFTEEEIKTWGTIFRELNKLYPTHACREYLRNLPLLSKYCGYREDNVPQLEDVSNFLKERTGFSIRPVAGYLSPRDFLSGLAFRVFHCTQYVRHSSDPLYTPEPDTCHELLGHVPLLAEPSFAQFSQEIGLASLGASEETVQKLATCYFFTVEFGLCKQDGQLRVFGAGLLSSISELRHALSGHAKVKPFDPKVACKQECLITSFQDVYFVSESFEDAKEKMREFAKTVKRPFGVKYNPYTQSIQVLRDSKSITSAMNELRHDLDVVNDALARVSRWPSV
Outline: (§1)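 Rats given test drug s.c. in the neck as hydrochloride (5 mL/kg), not reserpine-pretreated; 30 min later NSD 1015 (60 mg/kg, i.e. 287 μmol/kg sc), killed 30 min after that. Brain regions dissected. 5-HTP measured by ion-pair reversed-phase HPLC with electrochemical detection. Mean ± SEM, n = 15 controls, 3–5 per dose; ANOVA with Dunnett's t test vs controls.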

[2] = biological target: T1, Tryptophan 5-hydroxylase 1 (Rattus norvegicus); experiment: Compound was tested for its effect on NSD 1015 induced accumulation of 5-HTP in rats in corpus striatum at a dosage of 0.32 umol/kg; format: functional, tissue-based; outline: as §1
[3] = biological target: T1, Tryptophan 5-hydroxylase 1 (Rattus norvegicus); experiment: Approximate dose levels for a half maximal reduction of 5-HTP levels; format: functional; outline: as §1
[4] = biological target: T1, Tryptophan 5-hydroxylase 1 (Rattus norvegicus); experiment: Compound was tested for its effect on NSD 1015 induced accumulation of 5-HTP(ng/g) in rats in corpus striatum at a dosage of 0.032 umol/kg; format: functional; outline: as §1
[5] = biological target: T1, Tryptophan 5-hydroxylase 1 (Rattus norvegicus); experiment: Compound was tested for its effect on NSD 1015 induced accumulation of 5-HTP(ng/g) in rats in corpus striatum at a dosage of 1.0 umol/kg; format: functional; outline: as §1
[6] = biological target: T1, Tryptophan 5-hydroxylase 1 (Rattus norvegicus); experiment: Compound was tested for its effect on NSD 1015 induced accumulation of 5-HTP(ng/g) in rats in limbic system at a dosage of 0.032 umol/kg; format: functional; outline: as §1
[7] = biological target: T1, Tryptophan 5-hydroxylase 1 (Rattus norvegicus); experiment: Compound was tested for its effect on NSD 1015 induced accumulation of 5-HTP(ng/g) in rats in limbic system at a dosage of 0.10 umol/kg; format: functional, tissue-based; outline: as §1
[8] = biological target: T1, Tryptophan 5-hydroxylase 1 (Rattus norvegicus); experiment: Compound was tested for its effect on NSD 1015 induced accumulation of 5-HTP(ng/g) in rats in limbic system at a dosage of 0.32 umol/kg; format: functional, tissue-based; outline: as §1
[9] = biological target: T1, Tryptophan 5-hydroxylase 1 (Rattus norvegicus); experiment: Compound was tested for its effect on NSD 1015 induced accumulation of 5-HTP(ng/g) in rats in limbic system at a dosage of 1.0 umol/kg; format: functional, tissue-based; outline: as §1
[10] = test system: Rattus norvegicus; experiment: No of rats exhibiting 5-HT motor syndrome tested in reserpinized rats at a subcutaneous dose of 1.0 umol/kg; 4 rats out of 5 showed activity; format: functional
[11] = test system: Rattus norvegicus; experiment: No of rats exhibiting 5-HT motor syndrome tested in reserpinized rats at a subcutaneous dose of 0.32 umol/kg; 0 rats out of 5 showed activity; format: functional
[12] = biological target: T2, 5-hydroxytryptamine receptor 1A (Rattus norvegicus, UniProt P19327); experiment: Concentration of compound required to inhibit cortical 5-hydroxytryptamine 1A receptor binding sites in rat brain was evaluated; format: tissue-based
T2 sequence (P19327 whole entry): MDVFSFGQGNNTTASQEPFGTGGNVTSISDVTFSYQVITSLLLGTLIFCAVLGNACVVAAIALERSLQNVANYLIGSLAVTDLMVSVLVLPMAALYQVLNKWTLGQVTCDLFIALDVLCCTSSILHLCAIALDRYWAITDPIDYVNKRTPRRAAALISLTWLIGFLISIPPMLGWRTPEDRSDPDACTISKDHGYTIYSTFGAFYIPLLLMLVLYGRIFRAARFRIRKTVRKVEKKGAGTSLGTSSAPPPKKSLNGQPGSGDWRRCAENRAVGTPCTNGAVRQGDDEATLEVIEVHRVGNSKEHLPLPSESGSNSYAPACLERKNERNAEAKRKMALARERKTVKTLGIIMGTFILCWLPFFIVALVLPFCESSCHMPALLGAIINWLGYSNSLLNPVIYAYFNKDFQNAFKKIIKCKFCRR

[13] = biological target: T1, Tryptophan 5-hydroxylase 1 (Rattus norvegicus); experiment: Compound was tested for its effect on NSD 1015 induced accumulation of 5-HTP(ng/g) in rats in limbic system at a dosage of 32 umol/kg; format: functional, tissue-based; outline: as §1
[14] = biological target: T1, Tryptophan 5-hydroxylase 1 (Rattus norvegicus); experiment: Compound was tested for its effect on NSD 1015 induced accumulation of 5-HTP(ng/g) in rats in corpus striatum at a dosage of 10 umol/kg; format: functional; outline: as §1
[15] = biological target: T1, Tryptophan 5-hydroxylase 1 (Rattus norvegicus); experiment: Compound was tested for its effect on NSD 1015 induced accumulation of 5-HTP(ng/g) in rats in corpus striatum at a dosage of 3.2 umol/kg; format: functional; outline: as §1
[16] = biological target: T1, Tryptophan 5-hydroxylase 1 (Rattus norvegicus); experiment: Compound was tested for its effect on NSD 1015 induced accumulation of 5-HTP(ng/g) in rats in corpus striatum at a dosage of 32 umol/kg; format: functional, tissue-based; outline: as §1
[17] = biological target: T1, Tryptophan 5-hydroxylase 1 (Rattus norvegicus); experiment: Compound was tested for its effect on NSD 1015 induced accumulation of 5-HTP(ng/g) in rats in limbic system at a dosage of 10 umol/kg; format: functional, tissue-based; outline: as §1
[18] = biological target: T1, Tryptophan 5-hydroxylase 1 (Rattus norvegicus); experiment: Compound was tested for its effect on NSD 1015 induced accumulation of 5-HTP(ng/g) in rats in limbic system at a dosage of 3.2 umol/kg; format: functional, tissue-based; outline: as §1
[19] = test system: Rattus norvegicus; experiment: No of rats exhibiting 5-HT motor syndrome tested in reserpinized rats at a subcutaneous dose of 1.0 umol/kg; o rats out of 3 showed activity; format: functional
[20] = test system: Rattus norvegicus; experiment: No of rats exhibiting 5-HT motor syndrome tested in reserpinized rats at a subcutaneous dose of 10 umol/kg; 4 rats out of 5 showed activity; format: functional
[21] = test system: Rattus norvegicus; experiment: No of rats exhibiting 5-HT motor syndrome tested in reserpinized rats at a subcutaneous dose of 3.2 umol/kg; 0 rats out of 5 showed activity; format: functional
[22] = test system: Rattus norvegicus; experiment: No of rats exhibiting 5-HT motor syndrome tested in reserpinized rats at a subcutaneous dose of 10 umol/kg; 0 rats out of 4 showed activity; format: functional
[23] = test system: Rattus norvegicus; experiment: No of rats exhibiting 5-HT motor syndrome tested in reserpinized rats at a subcutaneous dose of 32 umol/kg; 4 rats out of 4 showed activity; format: functional
[24] = biological target: T1, Tryptophan 5-hydroxylase 1 (Rattus norvegicus); experiment: Compound was tested for its effects on NSD 1015 induced accumulation of 5-HTP(ng/g) in rats in limbic system at a dosage of 0.10 umol/kg; format: functional, tissue-based; outline: as §1
[25] = test system: Rattus norvegicus; experiment: No of rats exhibiting 5-HT motor syndrome tested in reserpinized rats at a subcutaneous dose of 3.2 umol/kg; 0 rats out of 4 showed activity; format: functional
[26] = test system: Rattus norvegicus; experiment: No of rats exhibiting 5-HT motor syndrome rats tested in reserpinized rats at a subcutaneous dose of 10 umol/kg; 4 rats out of 4; format: functional
[27] = test system: Rattus norvegicus; experiment: No of rats exhibiting 5-HT motor syndrome rats tested in reserpinized rats at a subcutaneous dose of 32 umol/kg; 3 rats out of 3; format: functional
[28] = test system: Rattus norvegicus; experiment: Number of rats exhibiting 5-HT motor syndrome in reserpinized rats at a subcutaneous dose of 1.0 umol/kg; 0 rats out of 3 showed activity; format: functional

Compound | Activity [1] | Activity [2] | ED50 [3] | Activity [5] | Activity [8] | Activity [9] | IC50 [12] | Activity [13] | Activity [14] | Activity [15] | Activity [16] | Activity [17] | Activity [18] | other results
CCCN(CCC)[C@H]1CCc2cccc(O)c2C1 | 94 ng/g | 61 ng/g | 0.2 µmol/kg | 53 ng/g | 114 ng/g | 75 ng/g | – | – | – | – | – | – | – | Activity [4]: 95 ng/g; Activity [6]: 157 ng/g; Activity [7]: 154 ng/g; Activity [10]: 4; Activity [11]: 0
CCN(CC)[C@H]1CCc2cccc(O)c2C1 | – | – | 3 µmol/kg | 85 ng/g | – | 135 ng/g | 114 nM | 74 ng/g | 55 ng/g | 74 ng/g | 46 ng/g | 86 ng/g | 107 ng/g | Activity [19]: 0; Activity [20]: 4; Activity [21]: 0
CCCCN(CCCC)[C@@H]1CCc2cccc(O)c2C1 | – | – | 20 µmol/kg | – | – | – | 109 nM | 106 ng/g | 80 ng/g | – | 63 ng/g | 145 ng/g | – | Activity [22]: 0; Activity [23]: 4
CN(C)[C@@H]1CCc2cccc(O)c2C1 | 88 ng/g | 79 ng/g | 1 µmol/kg | 76 ng/g | 130 ng/g | 110 ng/g | 75 nM | – | 44 ng/g | 67 ng/g | – | 89 ng/g | 90 ng/g | Activity [24]: 172 ng/g; Activity [25]: 0; Activity [26]: 4; Activity [27]: 3; Activity [28]: 0
